According to ChEMBL document CHEMBL2331243, “Discovery and mechanism study of SIRT1 activators that promote the deacetylation of fluorophore-labeled substrate” (J Med Chem, 2013):
Where a chain is given by its changes, count along the chain named. Active and inactive are the calls of the source. The calls are words filed in the database; no cut-off is given here.

Experiments:
[1] = molecular target: T1, NAD-dependent protein deacetylase sirtuin-1 (Homo sapiens, UniProt Q96EB6); experiment: Activation of N-terminal His6-tagged SIRT1 (156 to 664 amino acid residues) (unknown origin) expressed in Escherichia coli BL21(DE3) using ac-RHKKac-AMC as substrate after 45 mins by fluorometric analysis
T1 sequence (Q96EB6 whole entry): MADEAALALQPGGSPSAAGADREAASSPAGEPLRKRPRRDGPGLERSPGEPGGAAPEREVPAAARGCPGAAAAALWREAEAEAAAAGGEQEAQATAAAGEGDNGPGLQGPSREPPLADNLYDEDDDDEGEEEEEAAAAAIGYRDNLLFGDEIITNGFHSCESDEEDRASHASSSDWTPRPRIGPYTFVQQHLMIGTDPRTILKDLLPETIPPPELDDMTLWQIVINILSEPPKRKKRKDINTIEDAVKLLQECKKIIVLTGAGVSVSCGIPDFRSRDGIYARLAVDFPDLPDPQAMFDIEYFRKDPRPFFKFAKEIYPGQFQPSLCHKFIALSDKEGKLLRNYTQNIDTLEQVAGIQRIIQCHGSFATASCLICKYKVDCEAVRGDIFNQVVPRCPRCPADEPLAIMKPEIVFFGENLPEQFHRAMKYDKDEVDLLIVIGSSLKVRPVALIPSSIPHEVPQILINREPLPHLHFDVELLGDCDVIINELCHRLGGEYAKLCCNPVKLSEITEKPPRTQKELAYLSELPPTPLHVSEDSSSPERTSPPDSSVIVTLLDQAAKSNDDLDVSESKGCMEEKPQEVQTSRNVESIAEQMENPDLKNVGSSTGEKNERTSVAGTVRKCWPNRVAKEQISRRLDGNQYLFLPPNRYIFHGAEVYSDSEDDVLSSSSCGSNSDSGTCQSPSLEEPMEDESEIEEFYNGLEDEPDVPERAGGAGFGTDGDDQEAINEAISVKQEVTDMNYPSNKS

[2] = molecular target: T2, NAD-dependent protein deacetylase sirtuin-3, mitochondrial (Homo sapiens, UniProt Q9NTG7); experiment: Activation of N-terminal His6-tagged SIRT3 (118 to 399 amino acid residues) (unknown origin) expressed in Escherichia coli BL21(DE3) using ac-RHKKac-AMC as substrate after 45 mins by fluorometric analysis
T2 sequence (Q9NTG7 whole entry): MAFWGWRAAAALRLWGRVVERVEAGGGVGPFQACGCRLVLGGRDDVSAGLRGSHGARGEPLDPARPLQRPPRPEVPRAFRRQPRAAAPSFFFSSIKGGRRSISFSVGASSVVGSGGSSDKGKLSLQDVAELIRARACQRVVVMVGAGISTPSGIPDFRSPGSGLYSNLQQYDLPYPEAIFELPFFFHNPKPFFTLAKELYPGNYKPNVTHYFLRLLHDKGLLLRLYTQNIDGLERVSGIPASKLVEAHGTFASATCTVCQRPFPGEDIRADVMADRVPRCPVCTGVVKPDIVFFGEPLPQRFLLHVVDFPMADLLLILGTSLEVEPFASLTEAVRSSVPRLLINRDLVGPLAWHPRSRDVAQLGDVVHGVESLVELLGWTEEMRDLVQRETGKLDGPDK
Procedure, shortened: (§1)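 Fluorescent deacetylation assay in 25 mM Tris, 137 mM NaCl, 2.7 mM KCl, 1 mM MgCl₂, pH 8.0, with 750 μM NAD⁺ and 31.25 μM ac-RHKK_ac-AMC. Enzyme was 3.6 μM SIRT3 or 4.2 μM GST-SIRT2, set to match SIRT1 activity. Trypsin released AMC from the deacetylated peptide, read at ex 340 / em 490 nm. Compounds were added from DMSO (DMSO as blank): single point at 50 μM, or 3-fold DMSO dilution series. EC1.5 (concentration giving 50% activity increase) and maximum activation were fitted to a dose–response function.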

[3] = molecular target: T3, NAD-dependent protein deacetylase sirtuin-1 (Homo sapiens) (UniProt Q96EB6); experiment: Activation of N-terminal His6-tagged SIRT1 (156 to 664 amino acid residues) (unknown origin) expressed in Escherichia coli BL21(DE3) using ac-RHKKac-AMC as substrate at 50 uM after 45 mins by fluorimetric analysis relative to control
T3 sequence (whole entry): T1 sequence (Q96EB6 whole entry)
Procedure, shortened: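 Fluorogenic deacetylation screen: 1 μM SIRT1 with 750 μM NAD⁺ and 31.25 μM ac-RHKK_ac-AMC in Tris buffer (25 mM Tris, 137 mM NaCl, 2.7 mM KCl, 1 mM MgCl₂, pH 8.0). Compounds at 50 μM from DMSO stocks; DMSO alone as blank. Trypsin then releases AMC from deacetylated peptide; fluorescence read at 340/490 nm.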

[4] = molecular target: T4, NAD-dependent protein deacetylase sirtuin-2 (Homo sapiens, UniProt Q8IXJ6); experiment: Activation of at N-terminal GST-tagged SIRT2 (34 to 356 amino acid residues) (unknown origin) expressed in Escherichia coli BL21(DE3) using ac-RHKKac-AMC as substrate after 45 mins by fluorometric analysis; procedure, shortened: as §1
T4 sequence (Q8IXJ6 whole entry): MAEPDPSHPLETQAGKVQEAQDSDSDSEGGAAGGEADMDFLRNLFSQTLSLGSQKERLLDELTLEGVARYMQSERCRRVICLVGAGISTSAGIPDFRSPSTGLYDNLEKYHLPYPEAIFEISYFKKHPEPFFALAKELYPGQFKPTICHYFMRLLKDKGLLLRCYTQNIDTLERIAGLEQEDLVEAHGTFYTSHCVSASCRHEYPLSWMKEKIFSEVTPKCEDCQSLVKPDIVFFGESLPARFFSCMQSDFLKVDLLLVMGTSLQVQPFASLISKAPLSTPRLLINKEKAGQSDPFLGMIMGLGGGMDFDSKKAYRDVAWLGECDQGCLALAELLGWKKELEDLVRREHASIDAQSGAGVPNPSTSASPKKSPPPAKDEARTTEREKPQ

[5] = molecular target: T5, NAD-dependent protein deacetylase sirtuin-3, mitochondrial (Homo sapiens) (UniProt Q9NTG7); experiment: Activation of N-terminal His6-tagged SIRT3 (118 to 399 amino acid residues) (unknown origin) expressed in Escherichia coli BL21(DE3) using ac-RHKKac-AMC as substrate at 50 uM after 45 mins by fluorometric analysis relative to control; procedure, shortened: as §1
T5 sequence (whole entry): T2 sequence (Q9NTG7 whole entry)

[6] = molecular target: T6, NAD-dependent protein deacetylase sirtuin-2 (Homo sapiens) (UniProt Q8IXJ6); experiment: Activation of at N-terminal GST-tagged SIRT2 (34 to 356 amino acid residues) (unknown origin) expressed in Escherichia coli BL21(DE3) using ac-RHKKac-AMC as substrate at 50 uM after 45 mins by fluorometric analysis relative to control; procedure, shortened: as §1
T6 sequence (whole entry): T4 sequence (Q8IXJ6 whole entry)

[7] = molecular target: T3, NAD-dependent protein deacetylase sirtuin-1 (Homo sapiens); experiment: Activation of SIRT1 in human MCF7 cells assessed as reduction in doxorubicin-induced acetyl-p53 level at >100 uM after 6 hrs by Western blotting analysis; assay type: cell-based
Procedure, shortened: (§2)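 MCF-7 cells were seeded at 1 × 10⁵ in DMEM with 10% fetal calf serum and grown 24 h at 37 °C, 5% CO₂. They then got gradient compound concentrations with 0.1 μM trichostatin and 5 μM doxorubicin for 6 h, then lysis. 50 μg protein was run on a 9% gel and blotted with polyclonal anti-acetyl-p53 (Lys382) at 4 °C overnight, with HRP anti-rabbit detection.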

[8] = molecular target: T3, NAD-dependent protein deacetylase sirtuin-1 (Homo sapiens); experiment: Activation of N-terminal His6-tagged SIRT1 (156 to 664 amino acid residues) (unknown origin) expressed in Escherichia coli BL21(DE3) using ac-RHKKac-NH2 as substrate after 45 mins by HPLC analysis
[9] = test system: T7, NAD-dependent protein deacetylase sirtuin-1 (Homo sapiens), Q96EB6 [R446A]; experiment: Activation of SIRT1 R446A mutant (unknown origin) at 50 uM relative to control
T7 sequence (whole entry): T1 sequence (Q96EB6 whole entry) with R446A
Procedure, shortened: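 SIRT1 R446A mutant made by site-directed mutagenesis, expressed in E. coli and purified on Ni-NTA. Fluorescent deacetylation assay used 1 μM enzyme, 750 μM NAD⁺, 31.25 μM ac-RHKK_ac-AMC and 50 μM compound versus DMSO, in Tris buffer pH 8.0. Trypsin released AMC from deacetylated peptide, read at ex 340/em 490 nm.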

[10] = molecular target: T3, NAD-dependent protein deacetylase sirtuin-1 (Homo sapiens); experiment: Activation of SIRT1 in human MCF7 cells assessed as reduction in doxorubicin-induced acetyl-p53 level at <100 uM after 6 hrs by Western blotting analysis; assay type: cell-based; procedure, shortened: as §2

SMILES | EC50 [1] | EC50 [2] | max activation [3] | EC50 [4] | max activation [5] | max activation [6] | Activity [7] | Activity [8] | max activation [9] | Activity [10]
O=C(N/N=C/c1cc(Br)c(O)c(Br)c1O)c1ccc2cc(-c3ccccc3)ccc2c1 | 1.8 µM | 28.6 µM | 194% | 11.6 µM | 199% | 257% | – | – | – | –
Oc1ccc(/C=C/c2cc(O)cc(O)c2)cc1 | – | – | 802% | – | – | – | Active | inactive | 239% | inactive
